From ChEMBL document CHEMBL1124597, “Quinones. 4. Novel eicosanoid antagonists: synthesis and pharmacological evaluation” (J Med Chem, 1989)

Legend:
Oryctolagus cuniculus [1] = organism: Oryctolagus cuniculus; assay: In vitro percent inhibition against U-44,069 (10e-7 M) induced contraction of rabbit aorta at 10e-5 M concentration.; assay type: functional
How it was run: (§1)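 Rabbit aortic strips (2-3 mm × 3 cm) in Krebs-Henseleit, 37 °C, 95% O2/5% CO2, 2 g resting tension, isometric recording. Drugs (final 10⁻⁵ to 10⁻⁸ M, 0.01% DMSO) added 10 min before U-44069 (2-6 nM, about 50% of the 30 mM KCl contraction). Percent inhibition, or concentration reducing contraction by 50%; duplicate means.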

Oryctolagus cuniculus [2] = organism: Oryctolagus cuniculus; assay: In vitro percent inhibition against U-44,069 (10e-7 M) induced contraction of rabbit aorta at 10e-6 M concentration; assay type: functional; how it was run: as §1
Oryctolagus cuniculus [3] = organism: Oryctolagus cuniculus; assay: In vitro concentration that reduced U-44069-induced contraction of the rabbit aorta by 50%; assay type: functional; how it was run: as §1
Oryctolagus cuniculus [4] = organism: Oryctolagus cuniculus; assay: In vitro percent inhibition against U-44,069 (10e-7 M) induced contraction of rabbit aorta at 10e-7 M concentration; assay type: functional; how it was run: as §1
Oryctolagus cuniculus [5] = organism: Oryctolagus cuniculus; assay: Percent inhibition of compound against U-44,069 (10e-7 M) induced contraction of rabbit aorta at 3*10e-8 M concentration; assay type: functional; how it was run: as §1
Cavia porcellus [6] = organism: Cavia porcellus; assay: In vitro concentration that reduced U-44069-induced aggregation of guinea pig platelets by 50%; assay type: functional
How it was run: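 PRP from conscious male guinea pigs, blood taken by cardiac puncture into 3.15% citrate (1:9); platelets adjusted to 450 000/μL. PRP preincubated 2 min at 37 °C, then incubated 2 min with U-44069 at a concentration giving submaximal aggregation. IC50 = antagonist concentration reducing aggregation by 50%.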

Cavia porcellus [7] = assay: In vivo percentage of inhibition against LTD -induced bronchoconstriction in guinea pig at a concentration of 0.31 mg/kg after 1 hour of oral administration; assay type: functional
How it was run: (§2)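 Guinea pigs were challenged iv with LTD4, PAF or U-46619, each at 10 µg/kg. Bronchoconstriction was measured by the Konzett-Rössler overflow method, as for the sensitized animals (urethane 1.5 g/kg ip, gallamine 1 mg/kg iv). Drug suspended in 5% gum arabic was dosed orally 1 h before spasmogen; eight animals per group; percent inhibition of bronchoconstriction.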

Cavia porcellus [8] = assay: In vivo inhibition against U-46619-induced bronchoconstriction in guinea pig; assay type: functional; conditions: read-out: ID50 (the source's name)
How it was run: (§3)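 Urethane-anesthetized (1.5 g/kg ip) guinea pigs given gallamine (1 mg/kg iv); bronchoconstriction measured by Konzett-Rössler overflow. Challenge was U-46619, LTD4 or PAF at 10 μg/kg iv, or IgG1-mediated in animals sensitized ip with egg albumin (1 mg/kg)/FCA and used 3 weeks later. Drug given orally in 5% gum arabic 1 h before challenge; n = 8. ID50 = dose giving 50% inhibition.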

Cavia porcellus [9] = assay: In vivo percentage of inhibition against IgG1 -induced bronchoconstriction in guinea pig at a concentration of 5 mg/kg after 1 hour of oral administration; assay type: functional; how it was run: as §3
Cavia porcellus [10] = assay: In vivo percentage of inhibition against PAF -induced bronchoconstriction in guinea pig at a concentration of 0.31 mg/kg after 1 hour of oral administration; assay type: functional; how it was run: as §2
Cavia porcellus [11] = assay: In vivo percentage of inhibition against LTD -induced bronchoconstriction in guinea pig at a concentration of 0.08 mg/kg after 1 hour of oral administration; assay type: functional; how it was run: as §3
Cavia porcellus [12] = assay: In vivo percentage of inhibition against LTD -induced bronchoconstriction in guinea pig at a concentration of 1.25 mg/kg after 1 hour of oral administration; assay type: functional; how it was run: as §3
Cavia porcellus [13] = assay: In vivo percentage of inhibition against U-46619 -induced bronchoconstriction in guinea pig at a concentration of 0.08 mg/kg after 1 hour of oral administration; assay type: functional; how it was run: as §3
Cavia porcellus [14] = organism: Cavia porcellus; assay: In vitro concentration that reduced U-46619-induced contraction of guinea pig lung; conditions: read-out: pA2 (converted)
Oryctolagus cuniculus [15] = organism: Oryctolagus cuniculus; assay: In vitro concentration that reduced U-44069-induced contraction of the rabbit aorta; assay type: functional; conditions: read-out: pA2 (converted); how it was run: as §1
Cavia porcellus [16] = assay: In vivo inhibition against IgG1-induced bronchoconstriction in guinea pig; assay type: functional; conditions: read-out: ID50 (the source's name); how it was run: as §3
Cavia porcellus [17] = assay: In vivo percentage of inhibition against IgG1 -induced bronchoconstriction in guinea pig at a concentration of 0.31 mg/kg after 1 hour of oral administration; assay type: functional
How it was run: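 Guinea pigs sensitized ip with egg albumin (1 mg/kg) emulsified in Freund's complete adjuvant. Three weeks later, animals whose sera at 1:1000 gave a positive 3-h passive cutaneous anaphylaxis were used. Under urethane (1.5 g/kg ip) and gallamine (1 mg/kg iv), IgG1-mediated bronchoconstriction was measured by Konzett-Rössler overflow. Drug in 5% gum arabic was given orally 1 h before challenge; eight animals per group.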

Cavia porcellus [18] = assay: In vivo inhibition against LTD-induced bronchoconstriction in guinea pig; assay type: functional; conditions: read-out: ID50 (the source's name); how it was run: as §3
Cavia porcellus [19] = assay: In vivo percentage of inhibition against PAF-induced bronchoconstriction in guinea pig at a concentration of 1.25 mg/kg after 1 hour of oral administration; assay type: functional; how it was run: as §3
Cavia porcellus [20] = assay: In vivo percentage of inhibition against IgG1 -induced bronchoconstriction in guinea pig at a concentration of 1.25 mg/kg after 1 hour of oral administration; assay type: functional; how it was run: as §3
Cavia porcellus [21] = assay: In vivo percentage of inhibition against U-46619-induced bronchoconstriction in guinea pig at a concentration of 1.25 mg/kg after 1 hour of oral administration; assay type: functional; how it was run: as §3
Cavia porcellus [22] = assay: In vivo percentage of inhibition against PAF-induced bronchoconstriction in guinea pig at a concentration of 5 mg/kg after 1 hour of oral administration; assay type: functional; how it was run: as §3
Cavia porcellus [23] = assay: In vivo percentage of inhibition against LTD -induced bronchoconstriction in guinea pig at a concentration of 5 mg/kg after 1 hour of oral administration; assay type: functional; how it was run: as §3
Cavia porcellus [24] = assay: In vivo percentage of inhibition against U-46619 -induced bronchoconstriction in guinea pig at a concentration of 0.31 mg/kg after 1 hour of oral administration; assay type: functional; how it was run: as §2

| IC50 (Oryctolagus cuniculus [3]) [nM] | Compound | Inhibition (Oryctolagus cuniculus [1]) [%] | Inhibition (Oryctolagus cuniculus [2]) [%] | also measured |
| --- | --- | --- | --- | --- |
| 3200 | CC1=C(C)C(=O)C(C(CCCCCCC(=O)O)c2ccccc2)=C(C)C1=O (configuration not stated) | 98 | 0 | – |
| – | COc1ccccc1C(CCCCCC(=O)O)C1=C(C)C(=O)C(C)=C(C)C1=O (configuration not stated) | 0 | – | – |
| 1700 | CC1=C(C)C(=O)C(C(CCCCCC(=O)O)c2ccc(Br)cc2)=C(C)C1=O (configuration not stated) | 94 | 36 | – |
| – | CC1=C(C)C(=O)C(C(CCOc2cccc(C(=O)O)c2)c2ccccc2)=C(C)C1=O (configuration not stated) | 2 | – | – |
| – | CC1=C(C)C(=O)C(C(CCc2cccc(C(=O)O)c2)c2ccccc2)=C(C)C1=O (configuration not stated) | 89 | 0 | – |
| – | CC1=C(C)C(=O)C(C(CCCCCCO)c2ccccc2)=C(C)C1=O (configuration not stated) | 0 | – | – |
| – | CC1=C(C)C(=O)C(C(CCCCCC(=O)NCC(=O)O)c2ccccc2)=C(C)C1=O (configuration not stated) | 0 | – | – |
| 280 | CC1=C(C)C(=O)C(C(CCCCCC(=O)O)c2ccc(Cl)cc2)=C(C)C1=O (configuration not stated) | 100 | 91 | Inhibition (Oryctolagus cuniculus [4]): 17% |
| 3200 | CC1=C(C)C(=O)C(C(CCCCCC(=O)O)c2ccccc2C)=C(C)C1=O (configuration not stated) | 99 | 0 | – |
| 3200 | COC1=C(OC)C(=O)C(C(CCCCCC(=O)O)c2ccc(F)cc2)=C(C)C1=O (configuration not stated) | 99 | 0 | – |
| 48 | CC1=C(C)C(=O)C(C(CCCCCC(=O)O)c2ccc(F)cc2)=C(C)C1=O (configuration not stated) | 100 | 100 | Inhibition (Oryctolagus cuniculus [4]): 96%; Inhibition (Oryctolagus cuniculus [5]): 20% |
| – | CC1=C(C)C(=O)C(C(C)CCCCCC(=O)O)=C(C)C1=O (configuration not stated) | 0 | – | – |
| – | CC1=C(C)C(=O)C(C(CCC(=O)O)c2ccccc2)=C(C)C1=O (configuration not stated) | 0 | – | – |
| – | CCCCCCC(C1=C(C)C(=O)C(C)=C(C)C1=O)c1ccccc1 (configuration not stated) | 25 | – | – |
| – | CC1=C(C)C(=O)C(C(CCCC(=O)O)c2ccccc2)=C(C)C1=O (configuration not stated) | 24 | – | – |
| 100 | CC1=C(C)C(=O)C(C(CCCCCC(=O)O)c2ccccc2)=C(C)C1=O (configuration not stated) [SERATRODAST] | 99 | 99 | IC50 (Cavia porcellus [6]): 350 nM; inhibition in vivo at 0.31 mg/kg (Cavia porcellus [7]): 58%; ED50 (Cavia porcellus [8]): 0.13 mg/kg; inhibition in vivo at 5 mg/kg (Cavia porcellus [9]): 91%; Inhibition (Oryctolagus cuniculus [4]): 49%; inhibition in vivo at 0.31 mg/kg (Cavia porcellus [10]): 66%; inhibition in vivo at 0.08 mg/kg (Cavia porcellus [11]): 24%; inhibition in vivo at 1.25 mg/kg (Cavia porcellus [12]): 77%; inhibition in vivo at 0.08 mg/kg (Cavia porcellus [13]): 31%; Kb (Cavia porcellus [14]): 5.13 nM; Kb (Oryctolagus cuniculus [15]): 5.25 nM; ED50 (Cavia porcellus [16]): 0.2 mg/kg; inhibition in vivo at 0.31 mg/kg (Cavia porcellus [17]): 71%; ED50 (Cavia porcellus [18]): 0.19 mg/kg; inhibition in vivo at 1.25 mg/kg (Cavia porcellus [19]): 94%; inhibition in vivo at 1.25 mg/kg (Cavia porcellus [20]): 85%; inhibition in vivo at 1.25 mg/kg (Cavia porcellus [21]): 90%; inhibition in vivo at 5 mg/kg (Cavia porcellus [22]): 85%; inhibition in vivo at 5 mg/kg (Cavia porcellus [23]): 94%; inhibition in vivo at 0.31 mg/kg (Cavia porcellus [24]): 89% |
| – | CC1=C(C(CCCCCC(=O)O)c2ccc(F)cc2)C(=O)c2ccccc2C1=O (configuration not stated) | 100 | 100 | Inhibition (Oryctolagus cuniculus [4]): 78% |
| 760 | CC1=C(C)C(=O)C(C(CCCCCC(=O)O)c2cccs2)=C(C)C1=O (configuration not stated) | 100 | 65 | Inhibition (Oryctolagus cuniculus [4]): 0% |
| – | CC1=C(C)C(=O)C(CCCCCCC(=O)O)=C(C)C1=O | 8 | – | – |
